Holding throughout (format): cell-based
Data set [1] concerns the target T1, Peroxisome proliferator-activated receptor alpha (Homo sapiens) (UniProt Q07869).
T1 sequence (whole entry): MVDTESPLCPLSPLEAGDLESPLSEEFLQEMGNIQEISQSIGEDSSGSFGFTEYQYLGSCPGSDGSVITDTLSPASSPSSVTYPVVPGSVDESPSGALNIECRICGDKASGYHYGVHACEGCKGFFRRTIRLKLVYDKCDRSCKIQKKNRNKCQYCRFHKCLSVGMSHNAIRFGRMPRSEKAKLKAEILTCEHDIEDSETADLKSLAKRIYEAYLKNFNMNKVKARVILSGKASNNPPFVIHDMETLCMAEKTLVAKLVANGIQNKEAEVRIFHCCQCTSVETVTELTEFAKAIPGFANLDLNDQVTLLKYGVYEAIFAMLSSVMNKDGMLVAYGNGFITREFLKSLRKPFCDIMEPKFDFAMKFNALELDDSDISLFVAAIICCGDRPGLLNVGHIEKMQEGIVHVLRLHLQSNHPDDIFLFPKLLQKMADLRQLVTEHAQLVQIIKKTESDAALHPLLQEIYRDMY
Briefly: Agonist activity at GAL4-DBD fused human PPARalpha-LBD (159 to 468 residues) expressed in human HepG2 cells at 10 uM after 24 hrs by dual luciferase reporter gene based mammalian one hybrid assay relative to control. The gist of the method:
(§1)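 HepG2 cells (DMEM, 10% FBS) transfected with GAL4-DBD/human PPAR-LBD expression vector (0.05 μg), GALRE-luc reporter (0.1 μg) and pGL4.74 Renilla (0.01 μg). After overnight incubation, 0.1–20 μM compound or 0.1% DMSO for 24 h. Dual-luciferase readout, firefly normalized to Renilla. Fold activation over solvent, four independent transfections (mean ± SD, n = 4).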
(In a reporter assay the amount or activity of a reporter protein is the signal.)

The target of data set [2] is T1, Peroxisome proliferator-activated receptor alpha (Homo sapiens). Briefly: Agonist activity at PPARalpha in human THP1 cells assessed as induction of ABCA1 mRNA expression after 24 hrs by RT-qPCR analysis. The gist of the method: (§2)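 THP-1 cells (RPMI-1640, 10% FBS) differentiated with 200 nM PMA for 48 h, then treated 24 h with compound (1, 10, 20 μM; reference 50 μM) or 0.1% DMSO. Total RNA extracted, reverse transcribed. SYBR qPCR, 40 cycles (98 °C 5 s, 55 °C 20 s, 72 °C 30 s). Normalized to β-actin mRNA. Fold over solvent, n = 4 (mean ± SD).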

The target is the same in data set [3]. Briefly: Agonist activity at PPARalpha in human THP1 cells assessed as induction of PPARalpha mRNA expression after 24 hrs by RT-qPCR analysis. The gist of the method: as §2
(In general: Quantitative PCR measures a nucleic acid by following its amplification.)

Data set [4] shares this target. Briefly: Agonist activity at full length human N-terminal Myc-tagged PPARalpha expressed in human HepG2 cells coexpressing RXRalpha assessed as transcriptional activation of PPRE at 10 uM incubated for 24 hrs by dual luciferase reporter gene assay. The gist of the method:
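HepG2 cells co-transfected with PPRE-luc reporter (0.1 μg), PPARα and RXRα expression vectors (0.05 μg each) and pGL4.74 (0.01 μg). Treated 24 h with test compound or 0.1% DMSO. Dual-luciferase readout, firefly/Renilla. Fold activation over solvent, four independent transfections (mean ± SD, n = 4).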

Data set [5] shares this target. As to the kind of experiment: Agonist activity at PPARalpha in human THP1 cells assessed as induction of PPARalpha mRNA expression at 20 uM in presence of MK-886 after 24 hrs by RT-qPCR analysis. The gist of the method:
(§3)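 PMA-differentiated THP-1 cells (200 nM, 48 h) pretreated 1 h with MK-886 (200 μM), then given compound or 0.1% DMSO for 24 h. Target mRNA measured by SYBR RT-qPCR and normalized to β-actin. Fold induction over solvent, four experiments (mean ± SD, n = 4).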

Data set [6] has the same target. Briefly: Agonist activity at PPARalpha in human THP1 cells assessed as induction of ABCA1 mRNA expression at 20 uM in presence of MK-886 after 24 hrs by RT-qPCR analysis. The gist of the method:
as §3

Data set [7] addresses T2, Peroxisome proliferator-activated receptor delta (Homo sapiens) (UniProt Q03181).
T2 sequence (whole entry): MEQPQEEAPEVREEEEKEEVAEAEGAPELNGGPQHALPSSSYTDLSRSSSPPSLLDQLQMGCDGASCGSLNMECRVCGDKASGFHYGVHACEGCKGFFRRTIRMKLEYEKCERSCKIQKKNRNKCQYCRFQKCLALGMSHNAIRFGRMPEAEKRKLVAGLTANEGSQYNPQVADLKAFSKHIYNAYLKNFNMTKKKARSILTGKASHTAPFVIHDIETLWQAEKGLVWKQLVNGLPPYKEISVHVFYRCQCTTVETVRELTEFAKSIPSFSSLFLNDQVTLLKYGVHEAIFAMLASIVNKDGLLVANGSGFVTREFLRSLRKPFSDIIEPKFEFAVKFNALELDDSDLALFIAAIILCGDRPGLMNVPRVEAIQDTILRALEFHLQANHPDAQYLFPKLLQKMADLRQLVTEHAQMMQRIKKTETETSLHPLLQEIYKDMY
Briefly: Antagonist activity at GAL4-DBD fused human PPARbeta/delta-LBD (136 to 441 residues) expressed in human HepG2 cells assessed as inhibition of GW0742-induced receptor activation at 10 uM by luciferase reporter gene based mammalian one hybrid assay. The gist of the method:
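HepG2 cells transfected with GAL4/PPARβ/δ-LBD vector (0.05 μg), GALRE-luc (0.1 μg) and pGL4.74 (0.01 μg). Treated 24 h with 10 μM compound, 10 μM GW0742, or both together, vs 0.1% DMSO. Dual-luciferase, Renilla-normalized. Fold over solvent, four transfections (mean ± SD, n = 4).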

In data set [8] the target is T1, Peroxisome proliferator-activated receptor alpha (Homo sapiens). Briefly: Agonist activity at PPARalpha in human THP1 cells assessed as induction of CPT-1 mRNA expression at 20 uM in presence of MK-886 after 24 hrs by RT-qPCR analysis. The gist of the method:
as §3

Another data set deals with HepG2. As to the kind of experiment: Cytotoxicity against human HepG2 cells assessed as reduction in cell viability at 10 uM after 24 hrs by MTS assay. To be noted: hepg2, 24 h. Background: Tetrazolium assays rely on reduction of a dye to a coloured formazan, in cell work by metabolically active cells.
The target of data set [9] is T3, Peroxisome proliferator-activated receptor delta (Homo sapiens, UniProt Q03181).
T3 sequence (Q03181 whole entry): T2 sequence (whole entry)
Briefly: Agonist activity at GAL4-DBD fused human PPARbeta/delta-LBD (136 to 441 residues) expressed in human HepG2 cells at 0.1 to 20 uM after 24 hrs by luciferase reporter gene based mammalian one hybrid assay relative to control. The gist of the method:
as §1

For data set [10], the target named is T1, Peroxisome proliferator-activated receptor alpha (Homo sapiens). Briefly: Agonist activity at PPARalpha in human THP1 cells assessed as induction of PDK4 mRNA expression after 24 hrs by RT-qPCR analysis. The gist of the method: as §2
The target in data set [11] is T4, Peroxisome proliferator-activated receptor gamma (Homo sapiens, UniProt P37231).
T4 sequence (P37231 whole entry): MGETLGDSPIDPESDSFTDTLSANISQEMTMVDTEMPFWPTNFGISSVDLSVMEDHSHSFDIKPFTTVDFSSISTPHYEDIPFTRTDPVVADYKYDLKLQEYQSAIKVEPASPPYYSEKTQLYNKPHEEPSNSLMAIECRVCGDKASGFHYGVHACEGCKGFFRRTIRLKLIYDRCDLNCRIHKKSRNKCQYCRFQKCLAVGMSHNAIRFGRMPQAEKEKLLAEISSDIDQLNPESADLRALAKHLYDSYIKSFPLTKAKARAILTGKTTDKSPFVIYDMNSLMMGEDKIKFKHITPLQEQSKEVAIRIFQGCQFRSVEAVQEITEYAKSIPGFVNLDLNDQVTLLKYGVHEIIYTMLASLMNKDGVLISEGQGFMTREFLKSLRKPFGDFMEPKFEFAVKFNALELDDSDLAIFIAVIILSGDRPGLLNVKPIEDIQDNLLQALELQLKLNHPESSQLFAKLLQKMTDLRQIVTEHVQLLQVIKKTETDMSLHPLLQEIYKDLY
Briefly: Agonist activity at GAL4-DBD fused human PPARgamma-LBD (157 to 475 residues) expressed in human HepG2 cells at 0.1 to 20 uM after 24 hrs by luciferase reporter gene based mammalian one hybrid assay relative to control. The gist of the method:
as §1

The subject of another data set is THP-1. As to the kind of experiment: Cytotoxicity against PMA-differentiated human THP1 cells assessed as reduction in cell viability at 10 uM after 24 hrs by MTS assay. The conditions noted are these: thp-1, 24 h.
The target of data set [12] is T1, Peroxisome proliferator-activated receptor alpha (Homo sapiens). Briefly: Agonist activity at PPARalpha in human THP1 cells assessed as induction of PDK4 mRNA expression at 20 uM in presence of MK-886 after 24 hrs by RT-qPCR analysis. The gist of the method: as §3
Data set [13] shares this target. As to the kind of experiment: Agonist activity at GAL4-DBD fused human PPARalpha-LBD (159 to 468 residues) expressed in human HepG2 cells after 24 hrs by dual luciferase reporter gene based mammalian one hybrid assay relative to control. The gist of the method: as §1
The target is the same in data set [14]. As to the kind of experiment: Agonist activity at PPARalpha in human THP1 cells assessed as induction of CPT-1 mRNA expression after 24 hrs by RT-qPCR analysis. The gist of the method:
as §2

Structures are written as SMILES. Calls of active or inactive are those of the source. The calls are words filed in the database; no cut-off is given here.

`Cc1cccc(Nc2cc(Cl)nc(SCC(=O)O)n2)c1C`: the result in data set [1] was Active.
With `COc1cccc2c1[nH]c1c(CCC(OC)C(=O)c3nccc4c3[nH]c3ccccc34)ncc(OC)c12` (configuration not stated) [PICRASIDINE C], the result in data set [1] and in [4] was Active. The Activity entry in data set [2] is “Dose-dependent effect”; in [3] it was “Dose-dependent effect”; in the data set on HepG2 it was “Non-Toxic”; in data set [9], “Not Active”; in data set [10], “Dose-dependent effect”; in [11], “Not Active”. Further, the figures for the Activity result (in the data set on THP-1; in data set [13]; in data set [14]) were “Non-Toxic”, “Dose-dependent effect” and “Dose-dependent effect”, respectively. Also, the result in data set [5], in data set [6], in data set [8] and in data set [12] was inactive. The inhibition result in data set [7] is “inactive”.

The record behind these values is ChEMBL document CHEMBL3997774, “Identification of Picrasidine C as a Subtype-Selective PPARα Agonist” (J Nat Prod, 2016).
